Results reported in ChEMBL document CHEMBL4673194 (RSC Med Chem, 2021).
The source made the active and inactive calls. The rule behind the calls is not given here.

Assays:
[1] = molecular target: T1, Enoyl-[acyl-carrier-protein] reductase [NADH] (Mycobacterium tuberculosis) (UniProt P9WGR1); experiment: Inhibition of Mycobacterium tuberculosis InhA at 50 uM using DD-CoA as substrate relative to control
T1 sequence (whole entry): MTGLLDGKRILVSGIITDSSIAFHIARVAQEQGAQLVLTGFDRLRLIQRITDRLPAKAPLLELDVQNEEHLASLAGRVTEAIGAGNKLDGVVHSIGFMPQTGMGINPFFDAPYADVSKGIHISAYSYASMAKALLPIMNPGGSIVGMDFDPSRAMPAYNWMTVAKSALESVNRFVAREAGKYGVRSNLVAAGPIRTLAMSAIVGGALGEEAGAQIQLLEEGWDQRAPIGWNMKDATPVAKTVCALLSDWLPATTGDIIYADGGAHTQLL
In short: (§1)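 Wild-type InhA (100 nM) starts the reaction with 25 μM trans-2-dodecenoyl-CoA and 250 μM NADH in 30 mM PIPES, 150 mM NaCl, pH 6.8. Compound is present at a fixed 40 or 50 μM. Initial velocity is compared with a no-inhibitor control and expressed as percent inhibition.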

[2] = test system: Mycobacterium tuberculosis; experiment: Antitubercular activity against Mycobacterium tuberculosis H37Rv assessed as reduction in microbial growth incubated for 5 days by visual inspection method; type: functional; details: 120 h, time 5 day
In short: (§2)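 Two-fold serial dilution in Middlebrook 7H9-ADS-Gly broth, final concentrations 20 down to 1.25 μM, from DMSO stocks. Inoculated with about 10^6 CFU of mid-log H37Rv, incubated 37 °C for five days. Turbidity recorded visually, then MTT added. MIC is the lowest concentration preventing growth (yellow colour). Three biological repeats, each in technical duplicate; rifampicin control.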

[3] = test system: Vero; experiment: Cytotoxicity against African green monkey Vero cells assessed as reduction in cell viability incubated for 48 hrs by neutral red assay; type: cell-based; details: Chlorocebus sabaeus
In short: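 Vero cells grown in MEM with 10% heat-inactivated FCS, 0.15% NaHCO3, penicillin and streptomycin at 37 °C, 5% CO2. Seeded at 25 000 cells per well, 24 h, then compound for 48 h. Viable cells by neutral red uptake. IC50 from log plots of growth inhibition against concentration. Doxorubicin positive control, DMSO vehicle control. Top concentration 20 μM.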

[4] = test system: Leishmania donovani; experiment: Antileishmanial activity against promastigote form of Leishmania donovani S1 Sudan assessed as reduction in parasite growth incubated for 72 hrs by alamar blue assay; type: functional, organism-based
In short: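 S1 Sudan promastigotes kept at 26 °C in RPMI-1640 (no bicarbonate or pyruvate) with 10% FBS, subcultured twice weekly. Compounds added to promastigotes at 2 × 10^6 cells per mL at final 40, 8 and 1.6 μg mL−1, 72 h at 26 °C. Growth read by Alamar blue. IC50 from non-linear dose–response logistic regression. Triplicate. Pentamidine and amphotericin B standards.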

[5] = test system: Mycobacterium tuberculosis; experiment: Antitubercular activity against Mycobacterium tuberculosis H37Rv assessed as reduction in microbial growth incubated for 1 week by MTT assay; type: functional; details: 168 h, time 1 weeks
[6] = molecular target: T1, Enoyl-[acyl-carrier-protein] reductase [NADH] (Mycobacterium tuberculosis); experiment: Inhibition of recombinant Mycobacterium tuberculosis InhA expressed in Escherichia coli BL21 using DD-CoA as substrate by UV-Vis spectrophotometry; details: time 5.0 min
[7] = Lipophilicity, log P of the compound; type: physicochemical; details: octanol/water
[8] = molecular target: T1, Enoyl-[acyl-carrier-protein] reductase [NADH] (Mycobacterium tuberculosis); experiment: Inhibition of Mycobacterium tuberculosis InhA at 40 uM using DD-CoA as substrate relative to control; in short: as §1
[9] = test system: Mycobacterium tuberculosis; experiment: Antitubercular activity against Mycobacterium tuberculosis H37Rv assessed as reduction in microbial growth incubated for 5 to 7 days by inverted plate count method; type: functional; details: time 5-7 day
[10] = test system: Mycobacterium tuberculosis; experiment: Antitubercular activity against Mycobacterium tuberculosis H37Rv assessed as reduction in microbial growth incubated; type: functional; in short: as §2

| SMILES | MIC99 [2] | IC50 [3] | IC50 [4] | also measured |
| --- | --- | --- | --- | --- |
| CCCc1cn(Cc2ccccc2O)nn1 | 20 µM | > 20 µM | > 60 µM | inhibition [1]: 92% |
| CCCCc1cn(Cc2ccc(Oc3ccc(Cl)cc3O)c(Cl)c2)nn1 | – | – | – | MIC [5]: 1.5 µM; inhibition [6]: 98% |
| CCCCCCCCCCCCCn1cc(COc2ccccc2O)nn1 | > 100 µM | > 20 µM | 13.4 µM | logP [7]: 5.67; inhibition [8]: 63% |
| CCCCCCCCc1ccc(Oc2ccccc2)c(O)c1 | – | – | – | MIC [9]: 1.9 µM |
| CCc1cn(Cc2ccc(Oc3ccccc3C#N)c(O)c2)nn1 | – | – | – | MIC [10]: 2.02 µM |
| CC(C)=CCC/C(C)=C\Cn1cc(COc2ccccc2O)nn1 | > 100 µM | > 20 µM | 55 µM | inhibition [8]: 85% |
| CCCCCc1cn(Cc2ccccc2O)nn1 | 20 µM | > 20 µM | > 60 µM | inhibition [1]: inactive |
| CCc1cn(Cc2ccc(Oc3ccccc3C)c(O)c2)nn1 | – | – | – | MIC [10]: 3.9 µM |
| CCCCCc1c(CO)nnn1Cc1ccc2ccccc2c1 | > 100 µM | > 20 µM | 31.4 µM | inhibition [1]: inactive |
| Oc1cc(Cl)ccc1Oc1ccc(Cl)cc1Cl [TRICLOSAN] | 43 µM | – | – | – |
| CC(C)=CCC/C(C)=C/Cn1cc(COc2ccccc2O)nn1 | > 100 µM | > 20 µM | 51.9 µM | inhibition [8]: inactive |
| C[C@@H]1[C@H](O)[C@@H](C)/C=C/C=C/C=C/C=C/C=C/C=C/C=C/[C@H](O[C@@H]2O[C@H](C)[C@@H](O)[C@H](N)[C@@H]2O)C[C@@H]2O[C@](O)(C[C@@H](O)C[C@@H](O)[C@H](O)CC[C@@H](O)C[C@@H](O)CC(=O)O[C@H]1C)C[C@H](O)[C@H]2C(=O)O [AMPHOTERICIN B] | – | – | 0.11 µM | – |
| Cc1ccccc1Oc1ccc(Cn2cc(-c3ccccc3)nn2)cc1O | – | – | – | MIC [10]: ≤ 11.1 µM |
| Oc1ccccc1Cn1cc(-c2ccccc2)nn1 | 20 µM | > 20 µM | > 60 µM | inhibition [1]: inactive |
